Source: PubChem
A selection: hits, their analogues and other compounds. The true share with any hit is near 1.2%.
ASAP1 inh = inhibitors of human ASAP1 ArfGAP activity; inhibition, % at 16.5 µM; ASAP1-stimulated ARF1 GTP hydrolysis, GDP FP detection; 0.19% of 360,000 active; Q9ULH1; in the data active = inhibition above about 25%
IDE cell inh = cellular human IDE inhibition. HEK cells, FAbetaB cleavage, fluorescence polarization. inhibition, % at 5.59 µM. 0.41% of 320,000 active. AID 434962;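 active = percent inhibition above the average of all tested compounds plus 3 SD, set per screening campaign, cut at about 16% in these data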;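 also: IDE supplied by intact live HEK cells; FP after avidin binding of uncleaved biotin substrate so inhibition keeps polarization high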
ARFGAP1 inhibitor = inhibitors of rat ARFGAP1 | Q62848 | Arfgap1-stimulated ARF1 GTP hydrolysis, GDP FP detection | inhibition, % at 16.5 µM | 0.26% of 360,000 active;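 active = inhibition above a per-plate limit, mean inhibition of low control wells plus 3 SD, cut at about 25% in these data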
Target sequence (Q62848 1-136 limits assumed): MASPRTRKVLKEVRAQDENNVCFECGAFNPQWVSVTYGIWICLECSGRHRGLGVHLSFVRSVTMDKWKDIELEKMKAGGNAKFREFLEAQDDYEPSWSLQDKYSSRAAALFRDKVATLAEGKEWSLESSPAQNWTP
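System: truncated rat Arfgap1 GAP domain / Medium: HEPES-based buffer, pH 7.5 / Also added: N-terminally truncated human ARF1-GTP substrate / Incubation: enzyme reaction 120 min at 25 °C after 20 min preincubation / Measured by: FP of antibody-bound GDP Alexa 633 tracer, ex 620/em 688 nm / Replicates: singlicate, each compound tested once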
PREPL inhibitor = inhibitors of human prolyl oligopeptidase-like enzyme PREPL. Q4J6C6. recombinant PREPL, fluorescence polarization activity-based probe. inhibition, % at 5.96 µM. 0.68% of 320,000 active. AID 2751; in the data active = inhibition above about 43%
IDE cell activ = activators of human insulin-degrading enzyme in cells; P14735; HEK cells, FAbeta-B cleavage, fluorescence polarization; 0% vehicle, 100% cell-free pure enzyme wells; activation, % at 5.96 µM; 0.073% of 340,000 active;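 active = activation above the mean of all tested compounds plus 3 SD, set per screening campaign, cut at about 17% in these data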
ARFGAP1 confirm = rat ARFGAP1 inhibition, confirmed. 30% of 890 active. inhibition, % at 16.5 µM. shares compounds with ARFGAP1 inhibitor. ARFGAP1-stimulated ARF1 GTP hydrolysis, GDP tracer FP;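 active = average inhibition over triplicates above the hit cutoff set in the earlier primary screen, cut at about 25% in these data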
A number is an active result.

Screening CC1C(=O)N2CCCc3cc(NC(=O)C(=O)NCc4cccnc4)cc1c32 (configuration not stated) returned ASAP1 inh inactive, IDE cell inh inactive, ARFGAP1 inhibitor 27, PREPL inhibitor inactive, IDE cell activ inactive and ARFGAP1 confirm inactive.
`Cc1onc(-c2ccccc2Cl)c1C(=O)N1CCCC1` gave ASAP1 inh inactive, IDE cell inh inactive, ARFGAP1 inhibitor inactive, PREPL inhibitor inactive and IDE cell activ inactive.
`COc1ccc(-c2cc3cc(OC)c(OC)cc3cn2)cc1` gave ASAP1 inh inactive, IDE cell inh inactive, ARFGAP1 inhibitor 29, PREPL inhibitor inactive, IDE cell activ inactive and ARFGAP1 confirm 31.
For O=[N+]([O-])c1cccc(OCC(O)CN2CCN(S(=O)(=O)c3cc(Cl)ccc3Cl)CC2)c1 (configuration not stated) the results were ASAP1 inh inactive, IDE cell inh inactive, ARFGAP1 inhibitor inactive, PREPL inhibitor inactive and IDE cell activ inactive.
For CC1CCCN(Cc2c(O)ccc3c4c(c(=O)oc23)CCCC4)C1 (configuration not stated) the results were ASAP1 inh inactive, IDE cell inh inactive, ARFGAP1 inhibitor inactive, PREPL inhibitor inactive and IDE cell activ inactive.
`COc1ccc(NC(=O)Nc2nnc(-c3ccco3)s2)cc1` gave ASAP1 inh inactive, IDE cell inh inactive, ARFGAP1 inhibitor 35, PREPL inhibitor inactive, IDE cell activ inactive and ARFGAP1 confirm inactive.
Screening Cc1[nH]c2ccccc2c1CC(=O)Nc1ccc(Nc2ccccc2)cc1 returned ASAP1 inh inactive, ARFGAP1 inhibitor 29 and ARFGAP1 confirm 25.
`Cc1cc2c(c(=O)o1)[C@@]1(C(=O)Nc3ccccc31)C1=C(CCCC1=O)O2` gave ASAP1 inh inactive and ARFGAP1 inhibitor inactive.
`COc1cc(NCCCC(C)N)c2ncccc2c1` (configuration not stated) gave ASAP1 inh inactive, ARFGAP1 inhibitor inactive and IDE cell activ inactive.
Screening COc1ccc(C(c2oc(CO)cc(=O)c2O)c2oc(CO)cc(=O)c2O)cc1OC returned ASAP1 inh inactive, IDE cell inh inactive, ARFGAP1 inhibitor 27, PREPL inhibitor inactive, IDE cell activ inactive and ARFGAP1 confirm inactive.
Screening Nc1[nH]c(C(=O)c2ccccc2)c(-c2ccccc2C(F)(F)F)c1C(=O)NCCc1c[nH]c2ccccc12 returned ASAP1 inh inactive, ARFGAP1 inhibitor 25 and ARFGAP1 confirm inactive.
Screening CCNC(=O)C1(C)CCCN(C(=O)c2nc3ccccc3s2)C1 (configuration not stated) returned ASAP1 inh inactive and ARFGAP1 inhibitor inactive.
